These results are taken from PMC6334763 (Archives of biochemistry and biophysics, 2018).

Where two headings read alike, the source gives them in different places.

Data set [1] concerns the target T1, Bm-iAANAT3 (Bombyx mori, UniProt D7EZJ9). In words: Steady-state kinetic characterization with Ellman's reagent. The class given is biochemical. Particulars: for kcat: 300 mM Tris pH 8.0. For orientation: DTNB colorimetry detects thiols as they appear.
Data set [2] addresses T1, Bm-iAANAT3. Particulars: cited from earlier work.
For data set [3], the target named is T1, Bm-iAANAT3. In words: Dead-end and product inhibition analysis. The class given is biochemical. The conditions noted are these: for inhibition pattern vs. acetyl-CoA: acetyl-CoA varied, tryptamine fixed; for inhibition pattern vs. tryptamine: tryptamine varied, acetyl-CoA fixed. The gist of the method:
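Same Ni-purified Bm-iAANAT3. Initial velocities were measured at several fixed inhibitor levels: oleoyl-CoA at 0, 250 and 500 nM; tyrosol at 0, 150 and 300 μM. In one series, tryptamine was held at 100 μM while acetyl-CoA was varied at 10, 25, 50 and 100 μM. In the other, acetyl-CoA was held at 100 μM while tryptamine was varied at 50, 100, 150 and 300 μM.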

The target in data set [4] is T2, E27A mutant of Bm-iAANAT3 (Bombyx mori, UniProt D7EZJ9, E27A).
T2 sequence (D7EZJ9 1-213 E27A): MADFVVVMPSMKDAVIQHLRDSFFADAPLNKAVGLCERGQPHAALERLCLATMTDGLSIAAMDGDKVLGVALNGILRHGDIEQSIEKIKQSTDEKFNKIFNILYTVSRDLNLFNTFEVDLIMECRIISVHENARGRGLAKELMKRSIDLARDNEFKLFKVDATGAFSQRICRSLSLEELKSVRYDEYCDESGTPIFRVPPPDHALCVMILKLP
Description: Steady-state kinetic constants of the E27A mutant. Particulars: E27A mutant compared with wild-type Bm-iAANAT3. It counts as biochemical.

For data set [5], the target named is T1, Bm-iAANAT3. Description: Activity-based substrate screening. The class given is biochemical. The conditions noted are these: rate of CoA-SH release above enzyme-independent acyl-CoA hydrolysis. The gist of the method:
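Enzyme: Bm-iAANAT3 expressed from pET28a in E. coli BL-21(DE3), induced with 1.0 mM IPTG for 4 h at 37°C, and Ni-chelate purified. Acetyl-CoA or oleoyl-CoA at 500 μM was tested separately against pooled amines, each at 20 mM or 60 mM, in 300 mM Tris pH 8.0 with 150 μM DTNB. Initial rates came from CoA release at 412 nm (ε₄₁₂ = 13,600 M⁻¹ cm⁻¹), minus background thioester hydrolysis.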

Substrate in data set [6]: CC(=O)SCCNC(=O)CCNC(=O)[C@H](O)C(C)(C)COP(=O)(O)OP(=O)(O)OC[C@H]1O[C@@H](n2cnc3c(N)ncnc32)[C@H](O)[C@@H]1OP(=O)(O)O
In words: Steady-state kinetic constants of the E27A mutant. The class given is biochemical, Bombyx mori. Particulars: other: E27A mutant; named substrate varied; pH 8.0.

Substrate in data set [7]: NCCc1c[nH]c2ccccc12
In words: Steady-state kinetic constants of the E27A mutant. It counts as biochemical, Bombyx mori. Particulars: other: E27A mutant; named substrate varied; pH 8.0.

Setting [8] is: acyl-CoA substrate varied, 8.0 mM tryptamine, 22°C.
[9] abbreviates: binding to free Bm-iAANAT3, ITC and/or NMR.
[10] abbreviates: amine substrate varied, 500 μM acetyl-CoA, 22°C.
[11] abbreviates: amine substrate varied, 500 μM acetyl-CoA, 22°C, 300 mM Tris pH 8.0, 150 μM DTNB.

In the case of `CCCC(=O)SCCNC(=O)CCNC(=O)[C@H](O)C(C)(C)COP(=O)(O)OP(=O)(O)OC[C@H]1O[C@@H](n2cnc3c(N)ncnc32)[C@H](O)[C@@H]1OP(=O)(O)O` [Butyryl, buytryl-CoA], the kcat on Bm-iAANAT3 [1] (setting [8]) was found to be 4.0 ± 0.04 s⁻¹.

Consider `CC(C)(COP(=O)(O)OP(=O)(O)OC[C@H]1O[C@@H](n2cnc3c(N)ncnc32)[C@H](O)[C@@H]1OP(=O)(O)O)[C@@H](O)C(=O)NCCC(=O)NCCS` [CoA-SH], for which the equilibrium dissociation constant (Kd) on Bm-iAANAT3 [2] (setting [9]) is 30 ± 1 µM.

As for `NCCc1ccc(O)c(O)c1` [Dopamine], the kcat at Bm-iAANAT3 [1] (setting [10]) is 55 ± 1.1 s⁻¹. For the same molecule, the Michaelis-Menten constant (Km) at Bm-iAANAT3 [1] (setting [11]) turned out to be 0.33 ± 0.023 mM.

Regarding `NCCc1c[nH]cn1` [Histamine], the kcat at Bm-iAANAT3 [1] (setting [10]) came out at 33 ± 0.68 s⁻¹. Besides, the Km at Bm-iAANAT3 [1] (setting [11]) is 1.7 ± 0.098 mM; on Bm-iAANAT3 [1] (amine substrate, as given in the text in mM, 500 μM acetyl-CoA), 1.7 ± 0.1 mM.

For `CC(=O)NCCc1c[nH]c2ccccc12` [N-acetyltryptamine], the “effect of added CoA-SH on binding” value at Bm-iAANAT3 [2] (addition of CoA-SH) is “not affected”. For the same molecule, on Bm-iAANAT3 [2] (addition of acetyl-CoA), the “effect of added acetyl-CoA on binding” value was “eliminated”. The dissociation constant Kd on Bm-iAANAT3 [2] (setting [9]) is 12 ± 3 µM. Further, at Bm-iAANAT3 [3], the “inhibition pattern vs. acetyl-CoA” value was “competitive” and the “inhibition pattern vs. tryptamine” value is reported as “noncompetitive”.

As for `NC[C@H](O)c1ccc(O)c(O)c1` [Norepinephrine], at Bm-iAANAT3 [1] (setting [10]), the kcat turned out to be 5.3 ± 0.07 s⁻¹. The Michaelis-Menten constant (Km) at Bm-iAANAT3 [1] (setting [11]) was 0.14 ± 0.0086 mM.

For the molecule `NCCc1c[nH]c2ccccc12` [Tryptamine], in data set [4], the “fold increase in Km, E27A mutant vs wild-type” value is 100 fold. The equilibrium dissociation constant (Kd) on Bm-iAANAT3 [2] (setting [9]) is 220 ± 8 µM.

Regarding `NCCc1ccc(O)cc1` [Tyramine], the kcat on Bm-iAANAT3 [1] (setting [10]) worked out at 27 ± 0.6 s⁻¹. Moreover, the Km at Bm-iAANAT3 [1] (setting [11]) stood at 0.063 ± 0.0067 mM.

Turning to `CC(=O)SCCNC(=O)CCNC(=O)[C@H](O)C(C)(C)COP(=O)(O)OP(=O)(O)OC[C@H]1O[C@@H](n2cnc3c(N)ncnc32)[C@H](O)[C@@H]1OP(=O)(O)O` [acetyl-CoA], the kcat on Bm-iAANAT3 [1] (setting [8]) stood at 64 ± 0.7 s⁻¹. Further, the Kd on Bm-iAANAT3 [2] (setting [9]) was 0.7 µM.

As to `CCCCCCCCCC(=O)SCCNC(=O)CCNC(=O)[C@H](O)C(C)(C)COP(=O)(O)OP(=O)(O)OC[C@H]1O[C@@H](n2cnc3c(N)ncnc32)[C@H](O)[C@@H]1OP(=O)(O)O` [decanoyl-CoA], the kcat on Bm-iAANAT3 [1] (setting [8]) amounted to 0.05 ± 0.004 s⁻¹.

Turning to `CCCCCC(=O)SCCNC(=O)CCNC(=O)C(O)C(C)(C)COP(=O)(O)OP(=O)(O)OC[C@H]1O[C@@H](n2cnc3c(N)ncnc32)[C@H](O)[C@@H]1OP(=O)(O)O` (stereo partly shown) [hexanoyl-CoA], at Bm-iAANAT3 [1] (setting [8]), the kcat amounted to 1.3 ± 0.01 s⁻¹.

On to `CC(C)(COP(=O)(O)OP(=O)(O)OC[C@H]1O[C@@H](n2cnc3c(N)ncnc32)[C@H](O)[C@@H]1OP(=O)(O)O)[C@@H](O)C(=O)NCCC(=O)NCCSC(=O)CC(=O)O` [malonyl-CoA], for which, on Bm-iAANAT3 [1] (setting [8]), the kcat worked out at 13 ± 1.5 s⁻¹. In addition, the “fold lower (kcat/Km) than (kcat/Km) of decanoyl-CoA” value at Bm-iAANAT3 [1] (acyl-CoA substrates, 8.0 mM tryptamine) is ~ 6 fold. Besides, on Bm-iAANAT3 [5], the “substrate activity as acyl-CoA donor” value was “is a substrate”.

For the molecule `CCCCCCCC(=O)SCCNC(=O)CCNC(=O)[C@H](O)C(C)(C)COP(=O)(O)OP(=O)(O)OC[C@H]1O[C@@H](n2cnc3c(N)ncnc32)[C@H](O)[C@@H]1OP(=O)(O)O` [octanoyl-CoA], the kcat on Bm-iAANAT3 [1] (setting [8]) came out at 0.36 ± 0.005 s⁻¹.

In the case of `CCCCCCCC/C=C\CCCCCCCC(=O)SCCNC(=O)CCNC(=O)[C@H](O)C(C)(C)COP(=O)(O)OP(=O)(O)OC[C@H]1O[C@@H](n2cnc3c(N)ncnc32)[C@H](O)[C@@H]1OP(=O)(O)O` [oleoyl-CoA], the “substrate activity as acyl-CoA donor” value on Bm-iAANAT3 [5] is recorded as “no initial velocity increase”. For the same molecule, on Bm-iAANAT3 [3], the “inhibition pattern vs. acetyl-CoA” value was “competitive” and the “inhibition pattern vs. tryptamine” value is on record as “noncompetitive”. Besides, the Ki on Bm-iAANAT3 [3] (read-out: Ki,s, competitive vs. acetyl-CoA (varied), tryptamine fixed at 100 μM) is 0.22 ± 0.02 µM.

As to `OCCc1c[nH]c2ccccc12` [tryptophol], the Kd is 230 ± 12 µM on Bm-iAANAT3 [2] (setting [9]) and 50 ± 2 µM at Bm-iAANAT3 [2] (in the presence of acetyl-CoA).

Molecule `OCCc1ccc(O)cc1` [tyrosol] showed a Ki at Bm-iAANAT3 [3] (Ki,i, uncompetitive vs. acetyl-CoA (varied), tryptamine fixed at 100 μM) of 230 ± 10 µM. Also, on Bm-iAANAT3 [3] (Ki,s, competitive vs. tryptamine (varied), acetyl-CoA fixed at 100 μM), the Ki stood at 90 ± 10 µM. Moreover, at Bm-iAANAT3 [3], the “inhibition pattern vs. acetyl-CoA” value is reported as “uncompetitive” and the “inhibition pattern vs. tryptamine” value is recorded as “competitive”.

B1: E27A mutant of Bm-iAANAT3 (Bombyx mori; E27A) (protein)
chain: T2 sequence (D7EZJ9 1-213 E27A)
For the molecule B1, in data set [6], the Km worked out at 20 ± 2.2 µM and the kcat is listed as 4.0 ± 0.09 × 10^−2 s^−1. Moreover, in data set [7], the Michaelis constant (Km) came out at 9400 ± 990 µM and the kcat is 8.0 ± 0.3 × 10 s^−1.

In general, Kd refers to the equilibrium constant for the complex coming apart. For orientation: Km means the concentration of substrate that gives half-maximal velocity. The term Ki denotes a dissociation constant, usually derived from enzyme kinetics or from competition with a known ligand.
